Activity calls are given as the source filed them. The calls are words filed in the database; no cut-off is given here.
Tests used:
HeLa [1] = assay: Antiproliferative activity against human HeLa cells assessed as inhibition of cell growth; assay type: functional, cell-based
Summary of the method: (§1)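 Growth inhibition of cancer cell lines read from dose-response curves; IC50 as mean ± SEM of at least three independent experiments.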

Daoy = assay: Antiproliferative activity against human Daoy cells assessed as inhibition of cell growth; assay type: functional, cell-based
Summary of the method: (§2)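 Compounds from 10 mM DMSO stocks; final DMSO ≤0.25%. Growth inhibition of cancer cell lines read from dose-response curves; IC50 as mean ± SEM of at least three independent experiments.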

Jurkat = assay: Antiproliferative activity against human Jurkat cells assessed as inhibition of cell growth; assay type: functional, cell-based; summary of the method: as §2
SEM cells = assay: Antiproliferative activity against human SEM cells assessed as inhibition of cell growth; assay type: functional, cell-based; summary of the method: as §2
HT-29 = assay: Antiproliferative activity against human HT-29 cells assessed as inhibition of cell growth; assay type: functional, cell-based; summary of the method: as §1
HL-60 = assay: Antiproliferative activity against human HL-60 cells assessed as inhibition of cell growth; assay type: functional, cell-based; summary of the method: as §1
[2] = Inhibition of bovine brain tubulin polymerisation preincubated with compound followed by GTP addition and measured after 20 mins by turbidimetry based spectrophotometric method; assay type: tissue-based, Bos taurus
Summary of the method: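 Bovine brain tubulin (10 µM) in glutamate buffer, preincubated with varying compound concentrations at 30 °C, then cooled to 0 °C. GTP added to 0.4 mM final, then warmed to 30 °C in a recording spectrophotometer. Assembly followed by turbidity at 350 nm.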

Bos taurus [3] = species: Bos taurus; assay: Inhibition of [3H]colchicine binding to bovine brain tubulin at 5 uM relative to control
Summary of the method: (§3)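 [3H]colchicine binding to purified tubulin, with tubulin at 0.5 µM and colchicine at 5 µM. Compounds tested at 5 and 0.5 µM. CA-4 was run in contemporaneous experiments for comparison.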

Bos taurus [4] = species: Bos taurus; assay: Inhibition of [3H]colchicine binding to bovine brain tubulin at 0.5 uM relative to control; assay type: tissue-based; summary of the method: as §3
[5] = Antitumor activity mouse E0771 cells implanted in C57BL/6 mouse assessed as reduction tumor growth at 30 mg/kg, ip administered every other day relative to control; assay type: functional, EO771; set-up: scale not given: the % may be the effect or the level left
Summary of the method: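 Female C57BL/6 mice, seven weeks old, injected orthotopically into the mammary fat pad with 4 × 10^5 E0771 cells. Palpable tumours randomised into groups, dosed intraperitoneally every other day in DMSO vehicle, 100 µL final volume; vehicle-only controls. Caliper volume V=(D×d²)/2, tumour weight taken at end; n=5 mice/group; body weight monitored; two-way ANOVA with Bonferroni.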

[6] = Cytotoxicity against human PBL assessed as inhibition of cell growth; assay type: cell-based; conditions: peripheral blood lymphocytes (PBL)
Summary of the method: (§4)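 Peripheral blood lymphocytes from healthy donors, tested either unstimulated or stimulated with PHA; DMSO ≤0.25% final. Values are mean ± SEM of three separate experiments.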

HeLa [7] = assay: Induction of microtubule network depolymerization in human HeLa cells assessed as appearance of disorganised microtubules at 100 nM after 24 hrs by immunofluorescence staining based confocal microscopic analysis; assay type: cell-based
Summary of the method: (§5)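 HeLa cells treated 24 h at 10, 50 or 100 nM. They were then fixed in cold 4% formaldehyde for 15 min and stained with anti-β-tubulin for 2 h at room temperature. Alexa 488 secondary and DAPI counterstain followed; imaged by confocal microscopy at 20X.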

HeLa [8] = assay: Induction of mitochondrial membrane potential loss in human HeLa cells assessed as cells with depolarized mitochondrial membrane at 10 nM after 48 hrs by JC-1 dye-based flow cytometric analysis (reference value: 7.8 %); assay type: functional
HeLa [9] = assay: Induction of mitochondrial membrane potential loss in human HeLa cells assessed as cells with polarized mitochondrial membrane at 10 nM after 48 hrs by JC-1 dye-based flow cytometric analysis (reference value: 92.0 %); assay type: functional
HeLa [10] = assay: Induction of apoptosis in human HeLa cells assessed as late apoptotic cells at 10 nM measured after 24 hrs by Annexin V-FITC/propidium iodide staining based flow cytometry (reference value: 1.22 %); assay type: functional
HeLa [11] = assay: Induction of microtubule network depolymerization in human HeLa cells assessed as appearance of disorganised microtubules at 50 nM after 24 hrs by immunofluorescence staining based confocal microscopic analysis; assay type: cell-based; summary of the method: as §5
HeLa [12] = assay: Induction of apoptosis in human HeLa cells assessed as early apoptotic cells at 10 nM measured after 48 hrs by Annexin V-FITC/propidium iodide staining based flow cytometry (reference value: 0.96 %); assay type: functional
HeLa [13] = assay: Induction of mitochondrial membrane potential loss in human HeLa cells assessed as cells with depolarized mitochondrial membrane at 10 nM after 24 hrs by JC-1 dye-based flow cytometric analysis (reference value: 7.8 %); assay type: functional
HeLa [14] = assay: Induction of apoptosis in human HeLa cells assessed as necrotic cells at 10 nM measured after 48 hrs by Annexin V-FITC/propidium iodide staining based flow cytometry (reference value: […]); assay type: functional
HeLa [15] = assay: Induction of microtubule network depolymerization in human HeLa cells assessed as appearance of disorganised microtubules at 10 nM after 24 hrs by immunofluorescence staining based confocal microscopic analysis; assay type: cell-based; summary of the method: as §5
HeLa [16] = assay: Induction of apoptosis in human HeLa cells assessed as late apoptotic cells at 10 nM measured after 48 hrs by Annexin V-FITC/propidium iodide staining based flow cytometry (reference value: 1.22 %); assay type: functional
HeLa [17] = assay: Induction of apoptosis in human HeLa cells assessed as early apoptotic cells at 10 nM measured after 24 hrs by Annexin V-FITC/propidium iodide staining based flow cytometry (reference value: 0.96 %); assay type: functional
[18] = Cytotoxicity against PHA-stimulated human PBL assessed as inhibition of cell growth; assay type: cell-based; conditions: PHA-stimulated peripheral blood lymphocytes (PBL); summary of the method: as §4
HeLa [19] = assay: Induction of apoptosis in human HeLa cells assessed as viable cells at 10 nM measured after 24 hrs by Annexin V-FITC/propidium iodide staining based flow cytometry (reference value: 97.28 %); assay type: functional; conditions: read-out: Activity
HeLa [20] = assay: Induction of apoptosis in human HeLa cells assessed as viable cells at 10 nM measured after 48 hrs by Annexin V-FITC/propidium iodide staining based flow cytometry (reference value: 97.28 %); assay type: functional; conditions: read-out: Activity
[21] = Cytotoxicity against normal human astrocytes assessed as inhibition of cell growth; assay type: cell-based, Astrocyte
HeLa [22] = assay: Induction of apoptosis in human HeLa cells assessed as necrotic cells at 10 nM measured after 24 hrs by Annexin V-FITC/propidium iodide staining based flow cytometry (reference value: […]); assay type: functional
HeLa [23] = assay: Induction of mitochondrial membrane potential loss in human HeLa cells assessed as cells with polarized mitochondrial membrane at 10 nM after 24 hrs by JC-1 dye-based flow cytometric analysis (reference value: 92.0 %); assay type: functional

Row | IC50 (HeLa [1]) | IC50 (Jurkat) | IC50 (HT-29) | IC50 (HL-60) | IC50 [2] | inhibition (Bos taurus [3]) | inhibition (Bos taurus [4]) | SMILES | IC50 (Daoy) | IC50 (SEM cells) | further results
1 | 0.496 µM | 0.333 µM | 0.477 µM | 0.233 µM | – | – | – | COc1cc(C(=O)c2c(N)oc3c(OC)cccc23)cc(OC)c1OC | 0.345 µM | 0.285 µM | –
2 | 0.056 µM | 0.0292 µM | 0.0629 µM | 0.0362 µM | 0.5 µM | 73% | – | COc1ccc2oc(N)c(C(=O)c3cc(OC)c(OC)c(OC)c3)c2c1 | 0.0362 µM | 0.0389 µM | –
3 | 0.591 µM | 0.299 µM | 3.42 µM | 0.285 µM | – | – | – | COc1cc(C(=O)c2c(N)oc3cc(O)ccc23)cc(OC)c1OC | 0.428 µM | 0.371 µM | –
4 | 0.635 µM | 0.399 µM | 0.79 µM | 0.413 µM | – | – | – | COc1cc(C(=O)c2c(N)oc3ccc(N)cc23)cc(OC)c1OC | 0.494 µM | 0.259 µM | –
5 | 9.67 µM | 4.39 µM | 8.68 µM | 7.06 µM | – | – | – | COc1cc(C(=O)c2c(N)oc3cc(OCc4ccccc4)ccc23)cc(OC)c1OC | > 10 µM | 3.68 µM | –
6 | 0.0227 µM | 0.0272 µM | 0.0177 µM | 0.0417 µM | 0.51 µM | 91% | 42% | CCCOc1ccc2c(C(=O)c3cc(OC)c(OC)c(OC)c3)c(N)oc2c1 | 0.0044 µM | 0.0297 µM | –
7 | 1.25 µM | 0.39 µM | 0.91 µM | 0.428 µM | – | – | – | CCOc1cccc2c(C(=O)c3cc(OC)c(OC)c(OC)c3)c(N)oc12 | 1.67 µM | 0.385 µM | –
8 | 0.0045 µM | 0.0028 µM | 0.0054 µM | 0.0056 µM | 0.57 µM | 92% | 56% | COc1cc(C(=O)c2c(N)oc3cc(Br)ccc23)cc(OC)c1OC | 0.0025 µM | 0.0035 µM | –
9 | 0.591 µM | 0.299 µM | 0.682 µM | 0.413 µM | – | – | – | COc1cc(C(=O)c2c(N)oc3cc(F)ccc23)cc(OC)c1OC | 0.846 µM | 0.333 µM | –
10 | – | – | – | – | – | – | – | COc1ccc(/C=C\c2cc(OC)c(OC)c(OC)c2)cc1OP(=O)([O-])[O-].[Na+].[Na+] [FOSBRETABULIN DISODIUM] | – | – | Activity [5]: 26.5%
11 | 0.413 µM | 0.385 µM | 0.591 µM | 0.339 µM | – | – | – | COc1cc(C(=O)c2c(N)oc3ccccc23)cc(OC)c1OC | 0.371 µM | 0.25 µM | –
12 | 0.0062 µM | 0.0031 µM | 0.787 µM | 0.0035 µM | – | – | – | COc1ccc2c(N)c(C(=O)c3cc(OC)c(OC)c(OC)c3)oc2c1 | 0.005 µM | 0.0036 µM | –
13 | 0.0011 µM | 0.00033 µM | 0.0006 µM | 0.0035 µM | 0.39 µM | 97% | 74% | COc1cc(C(=O)c2c(N)oc3cc(C)ccc23)cc(OC)c1OC | 0.00034 µM | 0.0003 µM | GI50 [6]: > 10 µM; Activity (HeLa [7]): Active; Activity (HeLa [8]): 42.6%; Activity (HeLa [9]): 57.3%; Activity (HeLa [10]): 2.51%; Activity (HeLa [11]): Active; Activity (HeLa [12]): 37.13%; Activity (HeLa [13]): 24.8%; Activity (HeLa [14]): 27.08%; Activity (HeLa [15]): Active; Activity (HeLa [16]): 9.35%; Activity (HeLa [17]): 10.95%; GI50 [18]: > 10 µM; viability at 0.01 µM (HeLa [19]): 74.4%; viability at 0.01 µM (HeLa [20]): 26.4%; GI50 [21]: > 10 µM; Activity (HeLa [22]): 12.11%; Activity (HeLa [23]): 74.9%
14 | 0.0029 µM | 0.0027 µM | 0.0056 µM | 0.003 µM | 0.48 µM | 99% | 79% | COc1ccc2c(C(=O)c3cc(OC)c(OC)c(OC)c3)c(N)oc2c1 | 0.0003 µM | 0.0041 µM | –
15 | 5.23 µM | 2.76 µM | 6.51 µM | 4.89 µM | – | – | – | COc1cc(C(=O)c2c(N)oc3cccc(OC)c23)cc(OC)c1OC | 3.95 µM | 4.56 µM | –

Row | SMILES | IC50 (HeLa [1]) | IC50 (Jurkat) | IC50 (HT-29) | IC50 (HL-60) | IC50 [2] | inhibition (Bos taurus [3]) | inhibition (Bos taurus [4]) | IC50 (Daoy) | IC50 (SEM cells) | further results
16 | COc1cc(C(=O)c2c(N)oc3c(O)c(OC)ccc23)cc(OC)c1OC | 0.0153 µM | 0.00034 µM | 0.424 µM | 0.0028 µM | 0.59 µM | 99% | 87% | 0.00032 µM | 0.259 µM | –
17 | COc1ccc(/C=C\c2cc(OC)c(OC)c(OC)c2)cc1O [COMBRETASTATIN A4] | – | 0.0008 µM | – | – | – | 97% | 82% | 0.0123 µM | – | –

Source: ChEMBL document CHEMBL4765328 (Eur J Med Chem, 2020)
